Results collected from several papers.
Lines come from different studies, so protocols differ. pIC50, pKi: −log10 of the molar value.
Prolyl endopeptidase: Prolyl endopeptidase (Mus musculus, UniProt Q9QUR6)
Sialidase-3: Sialidase-3 (Homo sapiens, UniProt Q9UQ49)
ENO1: ENO1 (Candida albicans, UniProt P30575)
Oprm1: Mu-type opioid receptor (Oprm1, Rattus norvegicus, UniProt P33535)

`COc1c2c(cc3c1-c1c(cc4c(c1OC)OCO4)C[C@H](C)[C@H](C)C3)OCO2` has a pIC50 of under 4.00 (Prolyl endopeptidase; enzyme activity; inhibitor; fluorescence).
With `CCCCNC(=O)N[C@H]1[C@H]([C@H](O)[C@H](O)CO)OC(C(=O)O)=C[C@@H]1O` the pIC50 was under 3.30 (Sialidase-3; enzyme activity; inhibitor).
The pIC50 of `C=CCc1ccc(O)c(-c2cc(CC=C)ccc2O)c1` is reported as under 4.00 (Prolyl endopeptidase; enzyme activity; inhibitor; fluorescence).
The pIC50 of `O=Nc1c(O)[nH]c(=O)[nH]c1=O` is reported as under 4.30 (ENO1; enzyme activity; inhibitor; absorbance).
The pIC50 of `CC(C)(C)CC(=O)N[C@H]1[C@H]([C@H](O)[C@H](O)CO)OC(C(=O)O)=C[C@@H]1O` is reported as under 3.30 (Sialidase-3; enzyme activity; inhibitor).
With `C/C=C1/CN2CC[C@]34C(=C(C(=O)OC)[C@H]1C[C@H]23)Nc1ccc(Br)cc14` the pKi was 6.18 (Oprm1; ligand displacement; radioligand; cell membranes).
With `O=C1CCCN1CP(=O)(O)O` the pIC50 was under 4.30 (ENO1; enzyme activity; inhibitor; absorbance).
`COc1cc2c(cc1OC)CN(CCc1ccc(NC(=O)c3cccc4c(=O)c5cccc(OC)c5[nH]c34)cc1)CC2` has a pKi of under 5.00 (D(4) dopamine receptor (DRD4, Homo sapiens, UniProt P21917); cell-free assay).
For `C/C=C1/CN2CC[C@]34C(=C(C(=O)OC)[C@H]1C[C@H]23)Nc1ccc(I)cc14`, the pKi was 6.41 (Oprm1; ligand displacement; radioligand; cell membranes).
For `CN1C(=O)CN=C(c2ccccc2F)c2cc([N+](=O)[O-])ccc21`, the pIC50 was 5.80 (Aldo-keto reductase family 1 member C2 (AKR1C2, Homo sapiens, UniProt P52895); enzyme activity; inhibitor).
